The results in this text go back to ChEMBL document CHEMBL1137680, “A class of potent tyrosinase inhibitors: alkylidenethiosemicarbazide compounds” (Eur J Med Chem, 2009).

The term IC50 denotes the concentration needed to halve the response being measured.

This experiment concerns the target T1, Tyrosinase (Agaricus bisporus, UniProt O42713).
T1 sequence (O42713 whole entry): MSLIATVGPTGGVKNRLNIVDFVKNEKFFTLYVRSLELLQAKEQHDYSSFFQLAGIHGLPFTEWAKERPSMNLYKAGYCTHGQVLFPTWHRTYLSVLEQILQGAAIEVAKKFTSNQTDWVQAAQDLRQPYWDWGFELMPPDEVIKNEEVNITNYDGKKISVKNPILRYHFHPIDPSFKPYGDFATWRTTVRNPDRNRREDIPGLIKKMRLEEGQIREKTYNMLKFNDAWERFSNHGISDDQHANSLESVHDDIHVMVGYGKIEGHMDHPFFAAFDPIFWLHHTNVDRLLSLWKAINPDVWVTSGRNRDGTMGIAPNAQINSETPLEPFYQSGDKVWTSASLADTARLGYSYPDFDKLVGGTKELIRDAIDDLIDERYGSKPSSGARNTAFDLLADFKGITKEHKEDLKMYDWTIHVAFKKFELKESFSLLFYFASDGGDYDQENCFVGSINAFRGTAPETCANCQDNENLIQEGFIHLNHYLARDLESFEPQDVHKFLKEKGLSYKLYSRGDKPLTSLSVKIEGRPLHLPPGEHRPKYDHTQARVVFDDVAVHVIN
Nature of the experiment: Inhibition of mushroom tyrosinase. The procedure, abridged:
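Mushroom tyrosinase diphenolase activity, 30 units (0.2 mg/mL), preincubated 10 min at 25 °C with compound in 50 mM phosphate buffer pH 6.8; compound diluted from DMSO stock. At least eight inhibitor concentrations; IC50 interpolated from dose-response curves.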
On to `C/C=C/C=N\NC(N)=S`, for which the IC50 was 1000 nM. This lies in the single-digit micromolar range.

`CC/C=N\NC(N)=S` registered an IC50 of 200 nM. Compared with the last molecule, the IC50 is about 5-fold lower.

As to `NC(=S)N/N=C1\CCCC(=O)C1`, the IC50 was found to be 15100 nM.

`NC(=S)N/N=C\C=C\c1ccccc1`: it took 2700 nM to reach half-maximal inhibition (IC50).

For `CC(C)=NNC(N)=S`, the IC50 came out at 86 nM.

For `CC(C)=C/C(C)=N\NC(N)=S`, the IC50 was found to be 11500 nM.

On to `Cc1ccc(C)n1NC(N)=S`, for which half-maximal inhibition (IC50) was put at 850 nM.

As to `NC(=S)NN=C1CCCC1`, it took 170 nM to reach half-maximal inhibition (IC50). Compared with the last molecule, the IC50 is about 5-fold lower.

Molecule `CC(C)/C=N\NC(N)=S` came in with a 50% inhibitory concentration (IC50) of 620 nM.

In turn, `NC(=S)NN=C1CCCCC1` returned an IC50 of 950 nM.

Consider `CC/C(C)=N\NC(N)=S`, for which the IC50 is 280 nM.

In the case of `C/C=N\NC(N)=S`, the IC50 came to 230 nM.
